OXTR ag: human OXTR agonists, primary screen, fluorescence, CHO-OTR cells, Fluo-8 calcium; 320,000 tested, 0.32% active; AID 2435, 2010; Oxytocin receptor (Homo sapiens), P30559; activation, % at 3 µM; Fluo-8 calcium fluorescence; normalized: DMSO 0%, oxytocin 100%;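 active means activation above the mean of all tested compounds plus 3 SD, cutoff set per screening run, cut at about 20% in these data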;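 further: peak over basal fluorescence ratio from a 100 s FLIPR kinetic read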
Target sequence (P30559 whole entry, looked up): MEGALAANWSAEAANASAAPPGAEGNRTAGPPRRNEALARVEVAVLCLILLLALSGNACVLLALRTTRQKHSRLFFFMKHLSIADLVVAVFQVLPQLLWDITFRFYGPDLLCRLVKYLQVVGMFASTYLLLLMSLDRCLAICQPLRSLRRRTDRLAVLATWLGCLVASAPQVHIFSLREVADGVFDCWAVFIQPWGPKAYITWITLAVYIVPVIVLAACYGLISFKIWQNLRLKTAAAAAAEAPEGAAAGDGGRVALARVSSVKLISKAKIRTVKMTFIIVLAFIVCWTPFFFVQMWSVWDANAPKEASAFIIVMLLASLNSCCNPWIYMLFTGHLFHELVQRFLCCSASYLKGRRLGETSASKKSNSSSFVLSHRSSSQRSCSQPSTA
TRPN1 ag: zebrafish TRPN1 channel agonists, primary screen, cell-based, HEK293, calcium fluorescence. HEK293 zebrafish TRPN1-YFP, Fluo-8 calcium fluorescence; 100% = response to 87 µM carbachol. transient receptor potential cation channel N1 (TRPN1/NompC), Danio rerio. activation, % at 3 µM. AID 1424, 2008. 220,000 tested, 0.18% active;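 active means activation above its plate's cutoff, the mean activation of test wells on that plate plus 3 SD, cut at about 19% in these data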;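 further: 0% = DMSO alone and 100% = 87 µM carbachol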
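Assay system: Zebrafish TRPN1-YFP in HEK293 cells | Incubation: Dye loading 1 h at 37 °C, then 30 min room temperature | Measured by: Kinetic Fluo-8 fluorescence, ex 470-495, em 515-575 nm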
TRPML3 ag: human TRPML3 channel agonists, primary screen, cell-based, HEK293 TRPML3-YFP, Fluo-8 calcium fluorescence, 3 µM; Mucolipin-3 (Homo sapiens), Q8TDD5; 100% = the carbachol control signal; activation, % at 3 µM; 220,000 tested, 0.29% active;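 active means activation above its plate's cutoff, the mean activation of the plate's test wells plus 3 SD, cut at about 12% in these data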;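 further: 0% = DMSO only wells and 100% = carbachol wells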
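Test system: TRPML3-YFP stable HEK293 cells. Doses: single point at 3 µM. Incubation: dye loading 1 h 37 °C then 30 min ambient, 125 s read. Signal: Fluo-8 calcium dye fluorescence, ex 470-495, em 515-575 nm. Measure: percent activation from peak-to-basal fluorescence ratio, scaled between DMSO and carbachol.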
OXTR potentiate: human OXTR potentiators, primary screen, fluorescence, CHO-OTR cells, Fluo-8 calcium; Oxytocin receptor (Homo sapiens), P30559; Fluo-8 calcium fluorescence, potentiator mode; 0% = oxytocin EC15, 100% = EC100; activation, % at 3 µM; 320,000 tested, 0.061% active; AID 2445, 2010;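 active means activation above that plate's cutoff, the mean activation of tested compounds plus 3 SD, cut at about 6.6% in these data, passing the limit was not always enough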;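 further: 100% uses oxytocin at 75 nM as the full agonist control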
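Assay system: CHO cell line stably expressing human OTR. Reagent: EC15 oxytocin agonist. Dosing: single dose, 3.0 µM nominal final compound concentration. Timing: compound 6 min at room temperature before oxytocin, 100 s read. Signal: kinetic Fluo-8 calcium fluorescence. Controls: oxytocin EC15 low and EC100 high.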
V1R ag counter: agonists of human V1a receptor, primary screen, counter-screen for OXTR agonist project, fluorescence, CHO-V1R cells; Vasopressin V1a receptor (Homo sapiens), P37288; Fluo-8 calcium fluorescence, agonist mode; 0% DMSO, 100% 3 nM vasopressin; activation, % at 3 µM; 320,000 tested, 0.25% active; AID 2797, 2010;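 active means activation above the mean activation of all tested compounds plus 3 SD, per screening run, cut at about 20% in these data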;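 further: signal is peak over basal fluorescence ratio across a 100 second FLIPR read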
OXTR ag confirm: human OXTR agonists, confirmation, fluorescence, CHO-OTR cells, triplicate; AID 434963, 2010; activation, % at 3 µM; shares compounds with OXTR ag; 390 tested, 20% active; Fluo-8 calcium fluorescence, agonist;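 active means mean activation above about 20% derived from the earlier single-dose screen, limit read from the data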;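 further: peak over minimum fluorescence ratio per well during a 100 second FLIPR read; 0% = DMSO alone and 100% = oxytocin high control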
V1R ag counter 3x: V1a receptor agonists, calcium signal, counter-screen for OXTR agonist project, triplicate, fluorescence, CHO-V1R cells. shares compounds with OXTR ag. Fluo-8 calcium fluorescence. activation, % at 3 µM. 390 tested, 10% active. AID 434991, 2010;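 active means mean activation over triplicate exceeds the hit threshold set in the earlier primary screen, cut at about 20% in these data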;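 further: peak over basal fluorescence ratio within a 100 second read; 0% = DMSO alone and 100% = 3 nM vasopressin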
* hit, by the source's call; . = no result shown. Most compounds without a hit are left out; they make up all but 0.55% or so of the library.

SMILES | OXTR ag | TRPN1 ag | TRPML3 ag | OXTR potentiate | V1R ag counter | OXTR ag confirm | V1R ag counter 3x
CCSc1nsc(NC(=O)Nc2cccc(F)c2)n1 | 20* | . | . | -26 | 16 | 12 | 13
O=C(Nc1cccc(F)c1)Nc1cccc(Cl)c1 | 20* | . | . | -25 | 13 | 5 | 6
O=C(Cc1cccs1)N(Cc1ccco1)C1(C(=O)NC2CCCC2)CCCCC1 | 20* | -2 | 0 | -19 | 6 | 0 | 0
Cc1onc(-c2ccccc2)c1C(=O)NNC(=O)c1ccccc1 | -1 | . | . | -1 | 0 | . | .
CC(SCc1ccccc1)C(=O)Nc1ccc(F)cc1 (stereo not given) | -3 | -3 | -1 | -4 | 0 | . | .
CC(C)c1c(C(=O)N/N=C/c2cccs2)nnn1-c1nonc1N | 20* | . | . | -8 | 14 | 8 | 10
COc1ccc(NS(=O)(=O)NC(=O)c2c[nH]c3ccccc23)cc1 | 0 | . | . | -5 | 2 | . | .
COc1ccc(Nc2nc(-c3ccccc3)nc3ccccc23)c(OC)c1 | 30* | 1 | 0 | -27 | 6 | 0 | 0
COc1cccc2c1C(=O)c1c(O)c3c(c(O)c1C2=O)C[C@@](O)(C(=O)CO)C[C@@H]3O[C@H]1C[C@H](N)[C@@H](O)[C@H](C)O1 | 23* | . | . | -12 | 18 | 11 | 20
CC(=O)Nc1ccc(NC(=O)COC(=O)C2(c3ccc(Cl)cc3)CCCC2)cc1 | 20* | 11 | 4 | -11 | 18 | 13 | 12
CCN1CCN(C(=O)C2CCN(C(=O)Nc3ccccc3)CC2)CC1 | 1 | . | . | 1 | 0 | . | .
Cc1ccsc1/C=N/NC(=O)c1nnn(-c2nonc2N)c1C(C)C | 22* | . | . | -14 | 5 | 0 | 1
CCCCNC(=S)NC(=O)c1ccc([N+](=O)[O-])cc1 | -3 | -3 | 0 | -9 | -1 | . | .
O=C(O)c1ccc(N/N=C/c2ccc(-c3ccccc3Cl)o2)cc1 | 23* | 1 | 0 | -23 | 12 | 8 | 5
Cc1ccc(NS(=O)(=O)c2ccc(C(=O)NCC(c3ccco3)N3CCCCC3)cc2)cc1 (stereo not given) | 24* | . | . | -17 | 16 | 24* | 12
COCCCN1CCN(C2Cc3ccccc3Sc3ccc(Cl)cc32)CC1 (stereo not given) | 6 | 1 | 1 | -2 | 5 | . | .
N#C/C(=C\c1ccc(N2CCOCC2)c([N+](=O)[O-])c1)c1nc2ccccc2[nH]1 | 2 | 1 | 1 | -7 | 5 | . | .
COc1cc(/C=N/OCC(=O)Nc2cc(C)on2)ccc1OCc1ccccc1 | 24* | 8 | 1 | -21 | 15 | 16 | 8
Cc1cc(SCC(=O)OCC(=O)N(C)C2CCS(=O)(=O)C2)c(C)cc1Br (stereo not given) | 21* | . | . | -18 | 13 | 4 | 6
O=C(N/N=C/c1sc2ccccc2c1O)c1ccccc1 | 21* | 6 | 6 | -15 | 11 | 30* | 48*
Cc1cccc(C(=O)NC(=S)NNC(=O)Cc2ccccc2)c1 | 25* | -1 | 0 | -11 | 8 | 45* | 58*
Cc1cccc(Oc2ccc(NC(=O)C3=CC=CN4CCS(=O)(=O)N=C34)cc2)c1 | 21* | . | . | -11 | 7 | 11 | 3
CC[n+]1c(/C=C(\C)OC)sc2ccccc21 | . | -2 | 1 | . | . | . | .
Cc1ccc(S(=O)(=O)NC(C)C(=O)OCC(=O)N(C)c2ccccc2)cc1 (stereo not given) | 1 | . | . | -9 | 0 | . | .
CCOC(=O)c1sc(NC(=O)c2ccc(Cl)s2)cc1C | 2 | 1 | 1 | -1 | 1 | . | .
SMILES | OXTR ag | TRPN1 ag | TRPML3 ag | OXTR potentiate | V1R ag counter | OXTR ag confirm | V1R ag counter 3x
Cc1onc(-c2ccccc2)c1C(=O)Nc1nnc(C(C)C)s1 | -1 | . | . | -1 | 0 | . | .
CCOC(=O)CSc1nc2c(sc(=S)n2-c2ccccc2OC)c(=O)n1-c1ccccc1OC | -2 | . | . | -10 | 1 | . | .
CC(=O)Nc1cccc(N/C(N)=N/c2nc(C)cc(C)n2)c1 | 1 | 1 | 1 | 0 | -1 | . | .
CN(c1ccc(OCC(=O)OCC(=O)NCc2ccco2)cc1)S(=O)(=O)c1ccc2ccccc2c1 | 0 | 1 | 0 | -16 | 1 | . | .
O=C(O)c1ccc(N2C(=O)c3cccnc3C2=O)cc1 | 0 | 2 | 0 | -2 | 0 | . | .
CC1CC(C)CN(CCCNC(=O)CN2C(=O)COc3ccc(S(=O)(=O)N4CCOCC4)cc32)C1 (stereo not given) | -1 | . | . | -5 | 1 | . | .
CC(=O)Nc1ccc(/C(C)=N/Nc2nc(Nc3cccc4ccccc34)nc(N3CCOCC3)n2)cc1 | 25* | 9 | 5 | -13 | 12 | 0 | 0
CCOC(=O)c1sc(NC(=O)Nc2ccc(Cl)cc2)cc1C | 20* | 18 | 4 | -23 | 14 | 11 | 11
Cc1cc[n+](-c2ccccc2)c2ccccc12 | 0 | 1 | 1 | -5 | 0 | . | .
COc1ccc(CN2CCN(CC(O)Cn3c4ccccc4c4ccccc43)CC2)cc1 (stereo not given) | 24* | 1 | 2 | -18 | 12 | 8 | 4
CCCCNC(=O)CCCn1c(=S)[nH]c2cc3c(cc2c1=O)OCO3 | 22* | 1 | 1 | -2 | -2 | -1 | 0
CC(C)(C)CNC(=O)c1cccc2c1C(=O)c1ccc(N3CCCC3)cc1S2(=O)=O | 8 | . | . | -9 | 11 | . | .
O=C(Nc1ccc([N+](=O)[O-])cc1)Nc1cnccn1 | 2 | . | . | -14 | 4 | . | .
CCOc1ccc(S(=O)(=O)N(CC)CC(=O)N2CCOCC2)cc1C | 1 | . | . | 1 | -1 | . | .

Compound activity: PubChem BioAssay, The Scripps Research Institute Molecular Screening Center
